KCNK3 inh – human KCNK3 channel inhibition, primary screen; O14649; CHO-KCNK3 thallium flux, FluxOR fluorescence; hits give low values; B-score at 10 µM; 340,000 compounds, 0.84% hits; AID 602410;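 active = B-score under library mean minus 4 SD, starting fluorescence ratio at most library mean plus 5 SD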;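 note: more negative B-score means stronger inhibition of thallium flux through KCNK3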
hERG protect – shields human hERG channel from block by proarrhythmic agents; Q12809; 310,000 compounds, 0.51% hits; activation (rescue from dofetilide block), less the hit threshold, % at 10 µM; AID 1511; CHO-hERG, FluxOR thallium flux, dofetilide IC70 present;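 active = activation above the mean of controls blocked by dofetilide plus 5 SD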;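 note: thallium influx through hERG after potassium depolarization seen as dye fluorescence rise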
KCNQ1 inh – inhibitors of human KCNQ1 potassium channel | CHO-K1 KCNQ1, FluxOR thallium flux fluorescence; hits give high values | B-score at 10 µM | AID 2642 | 310,000 compounds, 1.3% hits | P51787;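 active = compounds whose thallium flux B-score, printed positive for inhibition, exceeds three library SD while starting fluorescence stays within three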;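 note: channel opened by potassium depolarization with thallium stimulus after 20 min compound exposure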
KCNQ1 pot – potentiates or activates the human KCNQ1 potassium channel; P51787; CHO-K1 KCNQ1, thallium flux FluxOR fluorescence; hits give high values; B-score at 10 µM; 310,000 compounds, 0.35% hits; AID 2648;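 active = fluorescence ratio B-score, a plate-corrected score, at least three library SD, with initial intensity B-score within 5 SD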
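System: CHO-K1 cells stably expressing KCNQ1 / Medium: assay buffer for compound exposure, DMSO matched across wells / Reagent: thallium- and potassium-containing depolarizing buffer / Compound: one concentration, matched DMSO / Incubation: 20 min compound pretreatment at room temperature / Measured by: kinetic FluxOR fluorescence, 10 s baseline plus 110 s post-stimulus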
KCNK9 inh – blocks the human KCNK9 two-pore domain potassium channel. Q9NPC2. HEK293 KCNK9, FluxOR thallium flux fluorescence; hits give low values. B-score at 10 µM. 310,000 compounds, 1.2% hits. AID 488922;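 active = ratio B-score over 3 SD below the library mean, with starting fluorescence within 5 SD of its mean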;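 note: negative B-score means less thallium flux so channel inhibition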
* marks the source's active call; other numbers are inactive results; i = inactive; / = no result given. A selection: hits, their analogues and other compounds. The true share with any hit is near 3.1%.

SMILES	KCNK3 inh	hERG protect	KCNQ1 inh	KCNQ1 pot	KCNK9 inh
O=C1C=C(NCc2ccccc2)c2ccccc2C1=O	i	-13	i	12*	i
C=CCn1c(=S)[nH]c2scc(-c3cccs3)c2c1=O	i	41*	i	53*	i
Cc1cccc(C(C(=O)NC2CCCC2)N(C(=O)c2csnn2)C2CC2)c1 (configuration not stated)	i	-5	i	i	i
CCn1c(=O)c(C(=O)NNS(=O)(=O)c2ccc(Cl)cc2)c(O)c2ccccc21	i	-14	6*	i	i
COc1ccc(C(=O)N/N=C(\CCC(=O)O)c2ccc(C(C)(C)C)cc2)cc1OC	i	-14	i	i	i
CCOC(=O)c1[nH]c(C)c(C(=O)/C=C/c2ccc(C(=O)O)cc2)c1C	i	-12	i	i	i
NC(=O)c1nn(CC(=O)Nc2ccc3c(c2)OCO3)cc1[N+](=O)[O-]	i	/	/	/	/
O=C(CNC(=O)c1ccccc1)NCc1ccc(Cl)cc1	i	28*	i	18*	i
COc1ccc(CCNC(=S)NC(=O)c2cccc(Cl)c2)cc1OC	i	-7	i	i	i
O=c1c(-c2ccccc2)nc(-c2ccccc2)cn1O	i	4.9*	i	i	i
CCOC(=O)c1c(C)[nH]c(=S)c(C#N)c1-c1ccc(Cl)cc1	i	-4	i	9*	i
O=[N+]([O-])c1ccc(C2=NN(c3ccccc3)C(c3ccco3)C2)cc1 (configuration not stated)	i	-31	8*	i	i
COc1ccccc1N(Cc1ccccc1)S(=O)(=O)c1cccc(C(=O)Nc2ccccn2)c1	i	-11	i	i	i
COc1ccc(-n2c(COc3cccc4ccccc34)nnc2SCC(=O)NCc2ccco2)cc1	i	-11	i	i	i
O=C1CC(C(=O)Nc2cccc3ccccc23)C2(CCCC2)O1 (configuration not stated)	i	7.8*	i	i	i
Nc1nc(CSc2nnnn2-c2ccccc2)nc(N2CCCc3ccccc32)n1	-10*	/	/	/	/
Cc1cccc(OCc2n(CC(=O)OC3CC(C)CCC3C(C)C)c3ccccc3[n+]2C)c1 (configuration not stated)	-13*	-31	9*	i	i
CCc1ccc(/C=C/C(=O)c2cc(Br)ccc(=O)c2O)cc1	i	0	i	38*	i
Cc1cccc2c(-c3ccccc3)cc(=O)[nH]c12	i	-3	i	i	i
CCc1nnc(NS(=O)(=O)c2ccc(NC(=O)c3ccc(Cl)cc3)cc2)s1	i	-10	i	i	i
CCC(C)(C)n1nnnc1C(c1ccc(O)c(OC)c1)N1CCc2ccccc2C1 (configuration not stated)	i	-30	i	i	i
CCN1CC=C2C(C1)C(c1ccc(Cl)s1)C(C#N)=C(N)C2(C#N)C#N (configuration not stated)	i	-20	11*	i	i
COc1ccc(N2C(=O)C(C)C(Cc3ccc(C)cc3)C2=O)cc1 (configuration not stated)	i	-5	i	i	i
S=c1nc(-c2ccccc2)[nH]c2ccc(Br)cc12	i	59*	i	101*	i
CS(=O)(=O)/C(C#N)=C/c1c(-c2ccccc2)nc2n1CCS2	i	-5	i	i	i
SMILES	KCNK3 inh	hERG protect	KCNQ1 inh	KCNQ1 pot	KCNK9 inh
O=C(c1cc(-c2ccccc2)nc2ccccc12)N1CCN(c2ccccc2O)CC1	i	-23	i	i	i
C/C(=N\NC(=O)C1(C)CC1(Br)Br)c1cccc(NC(=O)C2CCC2)c1 (configuration not stated)	i	-11	i	i	-7.4*
O=C(CN1C(=O)CSCC1=O)Nc1ccc2c(c1)OCO2	i	4.7*	i	i	i
CCN(C(=O)COC(=O)c1oc2ccccc2c1C)c1c(N)n(Cc2ccccc2)c(=O)[nH]c1=O	i	/	/	/	/
COc1ccc(C2C(C(C)=O)=C(C)N=c3s/c(=C\c4ccco4)c(=O)n32)c(OC)c1 (configuration not stated)	i	-15	i	i	i
COc1ccc(NCc2nc3ccccc3n2C)cc1	i	-1	i	i	i
COc1ccc(NC(=O)C2CCN(S(=O)(=O)c3cn(C)nc3C)CC2)cc1	i	1	i	i	i
COc1ccc(C/C(N)=N/OC(=O)COc2ccccc2C)cc1	i	-6	i	i	i
CC1(C)CC(=O)C2=C(C1)OC1=C(C(=O)CC(C)(C)C1)C2c1ccc(O)cc1O	i	-42	7*	i	-7*
Cn1c(SCc2ccccc2)nnc1-c1cccs1	i	-7	i	i	i
COc1ccc(C)cc1-n1c(SCC(=O)NC2CC2)nc2ccccc2c1=O	i	/	/	/	/
CC1(C)CC(c2nc(-c3ccc(Cl)cc3)cs2)CCS1 (configuration not stated)	i	-10	9*	i	i
O=c1oc(-c2ccccc2)cc(Cl)c1Cl	i	-24	6*	i	i
COc1ccccc1OC(=O)Nc1ccc(Cl)cc1	i	-10	6*	i	i
Cc1ccc2[nH]c3c(=O)n(CC(=O)Nc4ccccc4N4CCN(C)CC4)ncc3c2c1	i	-13	i	i	i
Oc1ccccc1Cn1c(-c2ccccc2O)nc2ccccc21	i	-11	i	i	i
O=C(Nc1ccccn1)c1cc(-c2cccnc2)nc2ccc(Br)cc12	i	-13	i	i	-6.9*
Nc1nc(O)c(N=Nc2ccc(S(N)(=O)=O)cc2)c(=O)[nH]1	/	4.8*	i	i	i
CCOC(=O)N1CCN(C(=O)CSc2ccc(-c3cccnc3)nn2)CC1	/	-5	i	i	i
COc1ccc(-c2nn(-c3ccccc3)cc2CNCCN2CCOC2=O)c(F)c1	i	-11	i	i	i
Cc1cc(C(=O)NNC(=S)Nc2cccc(C(F)(F)F)c2)nn1C	i	-5	i	i	i
CCN(CC)c1ccc2nc3ccccc3[n+](CC)c2c1	i	-11	i	i	i
O=C(NCC1OCCCN1S(=O)(=O)c1cc(F)ccc1F)C(=O)NC1CCCCC1 (configuration not stated)	i	-8	i	i	i

Screening data deposited in PubChem BioAssay by Johns Hopkins Ion Channel Center.
